Results as given in ChEMBL document CHEMBL3232988, “Design, synthesis and biological evaluation of a series of pyrano chalcone derivatives containing indole moiety as novel anti-tubulin agents” (Bioorg Med Chem, 2014).
pIC50: −log10 of the molar value. Calls of active or inactive are those of the source. The calls are words filed in the database; no cut-off is given here.

Legend:
HepG2 [1] = assay: Antitumor activity against human HepG2 cells xenografted in BALB/c nude mouse assessed as tumor growth inhibition at 5 mg/kg, iv administered once every 2 days for 21 days measured every 3 days up to 35 days relative to control; type: functional; conditions: read-out: TGI
Procedure, shortened: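 Female BALB/c nude mice, six weeks old (16–18 g), inoculated in the right gluteal region with 1 × 10⁷ HepG2 cells in 0.1 mL DMEM. When tumours reached 100 mm³, mice were randomised into four groups of six. Dosing was by tail-vein injection; the vehicle group followed the test schedule. Tumours were measured by caliper every 3 days, with volume = π/6 × length × width × width.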

HepG2 [2] = assay: Cell cycle arrest in human HepG2 cells assessed as accumulation at G2/M-phase at 0.25 uM after 24 hrs by propidium iodide staining-based flow cytometric analysis (reference value: 25.5%); type: functional
Procedure, shortened: (§1)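 HepG2 cells (2 × 10⁵) cultured 24 h, then given 0.1% DMSO vehicle or compound for 24 h. Fixed in ice-chilled methanol at least 30 min at 4 °C, washed twice with PBS, then stained 0.5 h at 37 °C in PBS with 1 mg/mL RNase A and propidium iodide. DNA content measured by flow cytometry for phase distribution.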

HepG2 [3] = assay: Cell cycle arrest in human HepG2 cells assessed as accumulation at G2/M-phase at 0.125 uM after 24 hrs by propidium iodide staining-based flow cytometric analysis (reference value: 25.5%); type: functional; procedure, shortened: as §1
HCT-116 = assay: Antiproliferative activity against human HCT116 cells after 24 hrs by MTT assay; type: functional, cell-based; conditions: HCT-116, 24 h
Procedure, shortened: (§2)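 Seeded at 1 × 10⁴ cells per well, incubated 24 h before treatment. MTT (20 µL of 5 mg/mL in PBS) added per well and incubated until purple precipitate appeared. Medium removed, precipitate dissolved in 150 µL DMSO, shaken 10 min, absorbance read at 570 nm. Growth expressed as percentage of untreated control.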

HepG2 [4] = assay: Cell cycle arrest in human HepG2 cells assessed as accumulation at S-phase at 0.25 uM after 24 hrs by propidium iodide staining-based flow cytometric analysis (reference value: 32%); type: functional; procedure, shortened: as §1
SK-OV-3 = assay: Antiproliferative activity against human SKOV3 cells after 24 hrs by MTT assay; type: functional, cell-based; conditions: SK-OV-3, 24 h; procedure, shortened: as §2
HepG2 [5] = assay: Cell cycle arrest in human HepG2 cells assessed as accumulation at G1-phase at 0.50 uM after 24 hrs by propidium iodide staining-based flow cytometric analysis (reference value: 42.5%); type: functional; procedure, shortened: as §1
HepG2 [6] = assay: Cell cycle arrest in human HepG2 cells assessed as accumulation at G1-phase at 0.125 uM after 24 hrs by propidium iodide staining-based flow cytometric analysis (reference value: 42.5%); type: functional; procedure, shortened: as §1
MCF7 = assay: Antiproliferative activity against human MCF7 cells after 24 hrs by MTT assay; type: functional, cell-based; conditions: MCF7, 24 h; procedure, shortened: as §2
[7] = Antiproliferative activity against human […] cells after 24 hrs by MTT assay; type: functional, cell-based; procedure, shortened: as §2
HepG2 [8] = assay: Cell cycle arrest in human HepG2 cells assessed as accumulation at G2/M-phase at 0.50 uM after 24 hrs by propidium iodide staining-based flow cytometric analysis (reference value: 25.5%); type: functional; procedure, shortened: as §1
HepG2 [9] = assay: Antiproliferative activity against human HepG2 cells after 24 hrs by MTT assay; type: functional, cell-based; conditions: HepG2, 24 h; procedure, shortened: as §2
HepG2 [10] = assay: Cell cycle arrest in human HepG2 cells assessed as accumulation at G2/M-phase after 24 hrs by propidium iodide staining-based flow cytometric analysis; type: functional; procedure, shortened: as §1
HepG2 [11] = assay: Antitumor activity against human HepG2 cells xenografted in BALB/c nude mouse assessed as tumor growth inhibition at 30 mg/kg, iv administered once every 2 days for 21 days measured every 3 days up to 35 days relative to control; type: functional; conditions: read-out: TGI
Procedure, shortened: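 Female BALB/c nude mice, six weeks old (16–18 g), inoculated in the right gluteal region with 1 × 10⁷ HepG2 cells in 0.1 mL DMEM. At 100 mm³, randomized into four groups of six. Tail-vein dosing every other day for 21 days; vehicle control on the same schedule; 5-Fu 5 mg/kg iv daily as reference. Caliper measurement every 3 days, volume = π/6 × length × width × width. Compared with control by t test.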

HepG2 [12] = assay: Cell cycle arrest in human HepG2 cells assessed as accumulation at S-phase at 0.375 uM after 24 hrs by propidium iodide staining-based flow cytometric analysis (reference value: 32%); type: functional; procedure, shortened: as §1
HepG2 [13] = assay: Cell cycle arrest in human HepG2 cells assessed as accumulation at G1-phase at 0.375 uM after 24 hrs by propidium iodide staining-based flow cytometric analysis (reference value: 42.5%); type: functional; procedure, shortened: as §1
K562 = assay: Antiproliferative activity against human K562 cells after 24 hrs by MTT assay; type: functional, cell-based; conditions: K562, 24 h; procedure, shortened: as §2
HepG2 [14] = assay: Induction of apoptosis in human HepG2 cells after 48 hrs by propidium iodide staining-based flow cytometric analysis; type: functional, cell-based
[15] = Antiproliferative activity against taxol resistant human HCT8 cells after 24 hrs by MTT assay; type: functional, cell-based; conditions: HCT-8, 24 h; procedure, shortened: as §2
A549 = assay: Antiproliferative activity against human A549 cells after 24 hrs by MTT assay; type: functional, cell-based; conditions: A549, 24 h; procedure, shortened: as §2
HepG2 [16] = assay: Cell cycle arrest in human HepG2 cells assessed as accumulation at S-phase at 0.125 uM after 24 hrs by propidium iodide staining-based flow cytometric analysis (reference value: 32%); type: functional; procedure, shortened: as §1
[17] = Cytotoxicity against human LO2 cells after 24 hrs by MTT assay; type: cell-based; conditions: L02, 24 h; procedure, shortened: as §2
HepG2 [18] = assay: Cell cycle arrest in human HepG2 cells assessed as accumulation at S-phase at 0.50 uM after 24 hrs by propidium iodide staining-based flow cytometric analysis (reference value: 32%); type: functional; procedure, shortened: as §1
Rattus norvegicus = species: Rattus norvegicus; assay: Inhibition of rat tubulin polymerization at 10 uM measured for 60 mins by luminometric analysis
PC-3 = assay: Antiproliferative activity against human PC3 cells after 24 hrs by MTT assay; type: functional, cell-based; conditions: PC-3, 24 h; procedure, shortened: as §2
[19] = Antiproliferative activity against vincristine resistant human HCT8 cells after 24 hrs by MTT assay; type: functional, cell-based; conditions: HCT-8, 24 h; procedure, shortened: as §2
HepG2 [20] = assay: Cell cycle arrest in human HepG2 cells assessed as accumulation at G2/M-phase at 0.375 uM after 24 hrs by propidium iodide staining-based flow cytometric analysis (reference value: 25.5%); type: functional; procedure, shortened: as §1

O=c1[nH]cc(F)c(=O)[nH]1 [FLUOROURACIL]
inhibition in vivo at 5 mg/kg (HepG2 [1]): 25.9%

CCC(=O)Oc1ccc(C(=O)/C=C/c2ccc3c(ccn3C)c2)c2c1C=CC(C)(C)O2
Activity (HepG2 [2]): 60.7%
Activity (HepG2 [3]): 26.2%
pIC50 (HCT-116): 5.89
Activity (HepG2 [4]): 35%
pIC50 (SK-OV-3): 6.64
Activity (HepG2 [5]): 1.6%
Activity (HepG2 [6]): 30.7%
pIC50 (MCF7): 5.82
pIC50 [7]: 5.74
Activity (HepG2 [8]): 86%
pIC50 (HepG2 [9]): 6.66
Activity (HepG2 [10]): Dose-dependent effect
inhibition in vivo at 30 mg/kg (HepG2 [11]): 56.6%
Activity (HepG2 [12]): 22.5%
Activity (HepG2 [13]): 2.5%
pIC50 (K562): 6.10
Activity (HepG2 [14]): Dose-dependent effect
pIC50 [15]: 5.80
pIC50 (A549): 6.17
Activity (HepG2 [16]): 43.1%
pIC50 [17]: < 5.00
Activity (HepG2 [18]): 12.4%
inhibition (Rattus norvegicus): Active
pIC50 (PC-3): 6.19
pIC50 [19]: 6.35
Activity (HepG2 [20]): 75%
